# Assay outcomes as filed in PubChem.
# TRPC6 inh: mouse TRPC6 channel inhibitors, primary screen, cell-based, HEK293, membrane potential dye; ACh-evoked depolarization; hits give low values; AID 2553, 2010; Short transient receptor potential channel 6 (Mus musculus), Q61143; B-score at 10 µM; hit rate 1.1% among 310,000;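 active means B-score under library mean minus 3 SD, initial fluorescence not abnormally high, positive integrated signal ratio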;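 further: B-score derived from integrated fluorescence ratio over the kinetic read; more negative B-score means stronger inhibition of depolarization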
# TRPC4 agonist: activators of mouse TRPC4 channel, primary screen, Fluo4 calcium, HEK293 TRPC4beta/mu-opioid cells; Short transient receptor potential channel 4 (Mus musculus), Q9QUQ5; Fluo4 calcium fluorescence; hits give high values; B-score at 10 µM; hit rate 0.49% among 310,000; AID 2237, 2010;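 active means B-score above 5 SD of library B-scores, and initial fluorescence ratio not above library mean plus 5 SD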;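 further: positive B-score marks a calcium rise read as TRPC4 activation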
#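 system = HEK293 cells stably co-expressing mouse TRPC4beta and mu-opioid receptor | schedule = Fluo4 dye loading 45 min at room temperature, 110 s recording | measure = B-scored integrated calcium fluorescence ratio | signal = Fluo4 calcium-sensitive dye fluorescence, kinetic, 1 Hz baseline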
# TRPC6 act: mouse TRPC6 channel activators, primary screen, cell-based, HEK293, membrane potential dye | Short transient receptor potential channel 6 (Mus musculus), Q61143 | HEK293-TRPC6 membrane potential dye fluorescence; hits give high values | B-score at 10 µM | hit rate 0.13% among 310,000;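 active means B-score of the integrated fluorescence ratio above library mean plus 3 SD, and starting fluorescence ratio within library mean plus 5 SD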;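 further: higher score means more depolarization so channel activation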
# TRPC4 block: inhibitors of mouse TRPC4 channel, primary screen, Fluo4 calcium, HEK293 TRPC4beta/mu-opioid cells. DAMGO-evoked Fluo4 calcium flux; hits give low values. B-score at 10 µM. hit rate 0.39% among 300,000. Short transient receptor potential channel 4 (Mus musculus), Q9QUQ5;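 active means B-score over 3 SD under the library average, no early fluorescence shift, positive overall ratio signal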
#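 Test system – stable TRPC4beta/mu-opioid receptor HEK293 cells · Probe or stimulus – DAMGO, a submaximal dose followed by a maximal one · Dosing – one concentration per compound · Signal – Fluo4 calcium fluorescence by kinetic imaging, 5 s 1 Hz baseline · Evaluation – per-well B score of integrated baseline-normalized Fluo4 ratio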
# TRPC4 potent: positive allosteric modulators of TRPC4, primary screen, cell-based, mouse TRPC4beta, HEK293 mu-opioid, Fluo-4 calcium | Short transient receptor potential channel 4 (Mus musculus), Q9QUQ5 | DAMGO EC20, Fluo-4 Ca2+ flux; hits give high values | B-score at 10 µM | hit rate 0.42% among 310,000;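 active means B-score of calcium response area above 5 SD of library B-scores, with initial fluorescence ratio within 5 SD of library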;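 further: B-score of integrated fluorescence ratio over time as area under calcium response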
# Kir21 block: inhibitors of mouse Kir2.1 inward-rectifier potassium channel; Inward rectifier potassium channel 2 (Mus musculus), P35561; HEK293-Kir2.1, FluxOR thallium flux fluorescence; hits give low values; B-score at 10 µM; hit rate 0.85% among 310,000; AID 1672, 2009;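 active means fluorescence ratio B-score at or below minus 3 SD of library scores, with starting-brightness B-score within 2 SD, cut at about -4.2 in these data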;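 further: channel flux triggered by added potassium and thallium sulfate stimulus; B-score of peak minus minimum fluorescence over baseline after thallium stimulus; more negative B-score means stronger Kir2.1 block with less thallium influx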
# Numbers without * were called inactive; i = inactive. Sampled rows, rich in hits. Any-hit rate of the full collection: about 3%.
SMILES,TRPC6 inh,TRPC4 agonist,TRPC6 act,TRPC4 block,TRPC4 potent,Kir21 block
Cc1nn2c(NCc3ccccn3)cc(C(C)C)nc2c1-c1ccccc1,i,i,i,i,i,0.63
OC(CNCc1cccc(Br)c1)c1ccccc1 (stereo unspecified),i,i,i,i,i,-4.3*
COc1ccc(C)cc1Nc1n[n+](-c2ccccc2)c(-c2ccc(OC)c(OC)c2OC)s1,i,i,i,i,i,-4.9*
COc1ccc(OC)c(-n2c(CNC3CCN(Cc4ccccc4)CC3)nc3ccccc3c2=O)c1,i,73*,i,i,i,-1.4
CC(O)CNc1nc2ccccc2n1-c1ncnc2sc3c(c12)CCC3 (stereo unspecified),i,i,i,i,i,-7.6*
CC1Cc2ccccc2N1C(=O)CCS(=O)(=O)c1ccc2c(c1)NC(=O)CS2 (stereo unspecified),i,i,i,i,i,-1.9
CN(C)CCC(=O)C(Cc1ccccc1)c1ccccc1 (stereo unspecified),i,i,i,i,i,-0.04
CCc1cc(/C(Cc2csc(C)n2)=N/O)c(O)cc1O,i,i,i,i,i,-4.4*
Cc1cc(C)c(NS(=O)(=O)c2cccc3cccnc23)c(C)c1,i,i,i,i,i,-4.4*
COc1ccc(CCNCc2cc(C)n(-c3ccc(OC)cc3)c2C)cc1,i,i,i,i,i,-4.8*
O=C1CN(c2nc3nonc3nc2N2CCCCC2)CCN1,i,i,i,i,i,0.67
O=[N+]([O-])c1ccccc1S(=O)(=O)N1CCCCC1,i,i,i,i,i,0.1
COc1cnn(Cc2ccccc2)c(=O)c1SCc1ccccc1,i,i,i,i,i,-4.7*
CCOc1ccc(/C=C/c2nc(C#N)c(NCCCOC)o2)cc1,i,i,i,i,i,0.41
Clc1cccc(CNCCNCc2cccc(Cl)c2)c1,i,i,i,i,i,-4.3*
CC1CCCCN1S(=O)(=O)c1ccc(C(=O)N(CCCN(C)C)c2nc3ccc(Br)cc3s2)cc1 (stereo unspecified),i,143*,i,i,i,1.2
O=C(CN1CCCCC1)N1c2ccccc2Oc2ccccc21,i,i,i,-5*,i,-0.75
COc1cccc(C2/C(=C(\O)c3ccc4c(c3)OCCO4)C(=O)C(=O)N2Cc2cccnc2)c1 (stereo unspecified),i,i,i,i,i,-2.1
N=c1n(Cc2ccccc2)c2ccccc2n1Cc1ccccc1,i,i,i,i,i,-2.9
COc1cccc(-c2nc(CS(=O)(=O)CC(=O)NCCCN3CC(C)CC(C)C3)c(C)o2)c1 (stereo unspecified),i,65*,i,i,i,0.11
CN1C2CCC1CC(N(CCc1ccccc1)C(=O)c1ccc(Cl)cc1)C2 (stereo unspecified),i,i,i,i,i,-0.3
CC[C@@H](C)CN1C(=O)N[C@@H](c2ccccc2)C(C(C)=O)=C1C,i,i,i,i,i,0.66
CCN1/C(=C/c2ccc3ccccc3[n+]2CCCS(=O)(=O)[O-])C=Cc2cc(C)ccc21,i,i,i,i,i,-0.06
O=C(COC(=O)c1cccc([N+](=O)[O-])c1)c1ccc2c(c1)OCO2,i,i,i,-7*,i,-0.05
COc1cc(/C=C2\SC(N3CCC(C)CC3)=NC2=O)ccc1O,i,i,i,-6*,i,-2.2
SMILES,TRPC6 inh,TRPC4 agonist,TRPC6 act,TRPC4 block,TRPC4 potent,Kir21 block
Cc1occc1C(=O)NC1CCCN(Cc2ccc(Cl)cc2)C1 (stereo unspecified),i,62*,i,i,i,0.32
CC1=C(C)/C(=N\OS(=O)(=O)c2ccccc2)C=CC1=O,i,i,i,i,i,-11*
CN1CCN(CC(=O)N2c3ccccc3C(=O)Nc3cccnc32)CC1,-6*,i,i,i,i,0.12
Cc1ccc(-c2nnc(Oc3ccc(NC(=O)c4ccccc4)cc3)c3ccccc23)cc1,i,i,i,i,i,-1.1
O=C(Cn1cccc1C(=O)c1ccccc1)NCCCN1CCOCC1,i,i,i,i,i,0.56
O=C(O)c1cc(S(=O)(=O)Nc2ccc(OCc3ccccc3)cc2)ccc1Br,i,i,i,i,i,0.44
Cc1onc(-c2ccccc2Cl)c1C(=O)NC(=S)Nc1ccc(C(C)(C)C)cc1,i,i,i,i,i,-0.28
COc1ccc(Cn2ccnc2SCC(=O)Nc2ccccc2OC)cc1,i,i,i,i,i,-4.5*
Cc1cccc(C(=O)NC(=S)NNC(=O)c2ccccc2Cl)c1,i,294*,i,i,i,-0.4
CCOC(=O)c1nnc2cc(C)nn2c1C,i,i,i,i,i,-0.1
CN(C)CCCOC(=O)c1sc2ccccc2c1Cl,i,i,i,i,i,-7.3*
O=C(O)C1C2C=CC(C2)C1C(=O)N1CCN(C/C=C/c2ccccc2)CC1 (stereo unspecified),i,84*,i,i,i,0.74
Cc1ccc2nc3c(c(C(=O)O)c2c1)CCC3,i,i,i,i,i,1.3
Cc1c(Cl)cccc1NC(=O)CNc1ccccc1F,i,i,i,i,i,-0.03
COc1ccc(C)cc1S(=O)(=O)N1CCc2ccccc2C1,i,i,i,i,i,-4.3*
Cc1oc(-c2ccccc2Cl)nc1CSCC(=O)NC1CCCC1,i,i,i,i,i,-4.7*
